Data reported in the EternaBench riboswitch data.

Test system: MS2 coat protein
Assay: apparent Kd, MS2 coat protein; higher = weaker binding; RNA-MaP array; FMN 200 µM where present
Procedure, shortened: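 Apparent Kd: the median of filtered binding-curve fits from single clusters. Designs were transcribed on Illumina sequencing-chip clusters by stalled E. coli RNA polymerase and titrated with SNAP-549-labelled MS2 coat protein from 0.7 or 1.5 nM, doubling to 3 µM, in 100 mM Tris-HCl pH 7.5, 80 mM KCl, 4 mM MgCl2, BSA, DTT, yeast tRNA and Tween-20. Each series ran without and then with constant ligand, and green signal was normalised to red-channel RNA signal and control-cluster median Fmax.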

[1] = designed as: OFF switch for flavin mononucleotide, no ligand
[2] = ligand present: flavin mononucleotide, designed as: OFF switch for flavin mononucleotide
[3] = designed as: ON switch for flavin mononucleotide, no ligand
[4] = ligand present: flavin mononucleotide, designed as: ON switch for flavin mononucleotide

Sequence | apparent Kd [1] [nM] | apparent Kd [2] [nM] | apparent Kd [3] [nM] | apparent Kd [4] [nM]
ACCUCACAUGAGGAUCACCCAUGUAAGGAUAUCUUCGCUUUGACGUUGUUCUAUGCGAAGAGAAGGUACACGGC | 28.3 | 111 | – | –
ACCUCACAUGAGGAUCACCCAUGUUAGGAUAUCUCGGCGCCCUGUAGGCAGUAGCGCCAGAGAAGGAACGUGCA | 24.3 | 25.2 | – | –
ACCUCACAUGAGGAUCACCCAUGUUAGGAUAUUAAAUAGCGCGCAAAACAGCCCUGUAUGAGAAGGAGCUGGGA | 13.6 | 14.8 | – | –
ACCUGACAUGAGGAUCACCCAUGUGAGGAUAUGUACAUCAGGAAAAAAAAACUGAUGUACAGAAGGCACUUGGG | 25.4 | 37.1 | – | –
ACCUUACAUGAGGAUCACCCAUGUCAGGAUAUCUCGGGCGGCUGGAGACCAGCCGCCCAGAGAAGGGACGAGGA | 14.4 | 15.6 | – | –
ACCUUCAAAGGAUAUGCGACUGGACGCCUUGCCAUGUAUAGACAUGAGGAUCACCCAUGUAGAAGGUUGGAGGA | 30.7 | 47.7 | – | –
ACCUUGUCAGGAUAUCCUAUUUUUUGUUUUAUAUUUACUAUGGAGAAGGGACAUGAGGAUCACCCAUGUUGGUC | 38.8 | 50.2 | – | –
ACGACGAAAGUCGAACGAUGUAGCAGAAGGACAUGAGGAUCACCCAUGUCAGCUGUAACAGCCAUGUAGGAUAUGCUACAUCGC | 4.38 | 5.45 | – | –
ACGCGAUGGGAGAAGGUACUUUAAGAAUUUUUCACAUGAGGAUCACCCAUGUAAGGAUAUCCCAUCGUUAAAUAUUAUACAGCA | 5.07 | 4.82 | – | –
ACGCUUUAUGUAGGAUAUUCAGAGAAAGAGAAAGAAGAAGGACAUGAGGAUCACCCAUGUAAGAAGUAGAUAGAGAUGAUACAU | 76.4 | 66.1 | – | –
ACGCUUUGGGAGAAGGUACGUGAAGUAUUAUCCACAUGAGGAUCACCCAUGUAAGGAUAUCCCGGCGUGAAAUAGGCUACAGCA | 4.77 | 11.3 | – | –
ACGCUUUGGGAGAAGGUACGUUAAAUUUUUUCCACAUGAGGAUCACCCAUGUAAGGAUAUCCCAUCGUUAAAUAGGCUACAGCA | 8.92 | 8.85 | – | –
ACGGAACAUGAGGAUCACCCAUGUAUCUGAGAUAUGGUCUCGCAGGAUAUUCAGAGAAGCCAAUCGGAGAAGGGUGACACCAAA | – | – | 36.6 | 19.6
ACGUAUCAUGUAGGAUAUGACCCAGGAACUUGGUCAGAAGGACAUGAGGAUCACCCAUGUAGAGUAUGUUAGGAUGACGUAUGC | 114 | 150 | – | –
ACGUGGCUGCCGCAGGAUAUACCCUGUUCCACAUGAGGAUCACCCAUGUUUACGAACUAUGAGAGGUAGAAGGGUGGAUGUCAUU | – | – | 31.2 | 13.9
ACGUGUCGUGUAGGAUAUGACACAGGAAACUGGUCAGAAGGACAUGAGGAUCACCCAUGUAGAGUGUUUAAGGAUGACGUAUGC | 46.9 | 161 | – | –
ACUAAAGAAGGAUAUACUAACGAACCUCAAACAUAGAUAAGACAUGAGGAUCACCCAUGUAGAAGGUCUAGACU | 44.2 | 37.4 | – | –
ACUAGAUGAGGAUAUGCAUAUUUUCGUGUUCUUCUAGGUUAACAUGAGGAUCACCCAUGUAGAAGGCGUCUAUU | 20.6 | 38 | – | –
ACUAGAUGAGGAUAUGCAUGUUUUCGUGUUCUUCUAGAUUAACAUGAGGAUCACCCAUGUAGAAGGCGUCAUUU | 81 | 118 | – | –
ACUAGAUGCGUGCAAUAACACAUGAGGAUCACCCAUGUGACACAGGAUAUAACCAGAUCAGAAAGUUAGAAGGGUGAGCACGCA | – | – | 29.6 | 18.9
ACUAUACGAGGAUAUACUGACGGGCCUCGGGCGUCCCUGCGACAUGAGGAUCACCCAUGUAGAAGGCGUAUACU | 39.2 | 92.8 | – | –
ACUGCAUAGUCAGGAUAUGCAAAAGCAGACUCAAAGAGUCUGAACAACACAUGAGGAUCACCCAUGUAGAAGGGACUGUGCAGU | 18.3 | 18 | – | –
ACUGUGCAUUAGAAGGGUGCGCGGCAAUCGCGCACAGGAUAUGAUGACAUGAGGAUCACCCAUGUCUGUGUUACCUGGGUGUCG | 19.1 | 135 | – | –
ACUUAUAGAGGAUAUACAGUAUAUUACAUGAGGAUCACCCAUGUUCUUCAAUGUAUAUAUGUAGAAGGCUAAGGAA | 206 | 541 | – | –
ACUUGUGAAGGAUAUACUGGCGACAUGCGCUCAACACGCGCACAUGAGGAUCACCCAUGUAGAAGGUCAAACAU | 24.7 | 34.8 | – | –
ACUUUCAUUGUGAGGAUAUGCCCAAAUAAAAGCGGGCAGAAGGCACAUGAGGAUCACCCAUGUCCUGCGGUUAU | 34.6 | 394 | – | –
AGAAAACAUGAGGAUCACCCAUGUCAGGAUAUCCUGCGGCAAUACACGCCGCGUUGUCGGAGAAGGGACAGGGA | 39 | 102 | – | –
AGAAACUACGAGAAGGACAUGAGGAUCACCCAUGUAACCACUUAGUGGAAUGUAGGAUAUCGUAGUUUCAGGAUCGUGAGAUCA | 6.91 | 9.58 | – | –

Sequence | apparent Kd [1] [nM] | apparent Kd [2] [nM] | apparent Kd [3] [nM] | apparent Kd [4] [nM]
AGAAACUACGAGAAGGACAUGUGAAAAGCCGCAAACAUGAGGAUCACCCAUGUAGGAUAUCGUAGUUUCAGGAUCGUGAGAUCA | 54.6 | 442 | – | –
AGAAAGAAGCAAGGAUAUUGUAAAAUUAAUGUACAAGAAGGUGCUGUUUAUGUCUCUUAACAUGAGGAUCACCCAUGUAUUGGU | – | – | 68.6 | 45.9
AGAAAUUAGUGAGGAUAUGCAUAAUGUGUAGCUGCAGAAGGCACGGACCACAAGACAUGAGGAUCACCCAUGUGGUAUAUAGAU | 25.9 | 29.3 | – | –
AGAACAUGAGGAUCACCCAUGUAAAGAUCGGUCAAUAAGGGUGAGGAUAUGCUUAAAAUAAGGUAGCAGAAGGUACUUGGUGCA | – | – | 91.2 | 245
AGAACAUGAGGAUCACCCAUGUAAAGAUCGGUUAAUAAGGGUGAGGAUAUGCUUAAAAUAAGGUAGCAGAAGGUACUUGGUACA | – | – | 247 | 345
AGAACAUGAGGAUCACCCAUGUAAAGGUCGGUCAAUAAGGGUGAGGAUAUGCUUAAAAUAAGGUAGCAGAAGGUGCUUGGUGCA | – | – | 713 | 603
AGAACGUCAGGAUAUGCAACAACAAGUAAAUAGAGAAGAAGGCAGAAGGGACAUGAGGAUCACCCAUGUAAGAA | 36.6 | 36.3 | – | –
AGAAGGCUACAGAAGGGACACACACGGCGGGAGUCAGGAUAUGUAGAGAAAACGUUACAUGAGGAUCACCCAUGUAGACCUUCC | – | – | 123 | 19.9
AGAAUAGAAAGAUUAAUAUGAAUACAUGAGGAUCACCCAUGUAAGGAUAUCGACGUCAAUGACGUCGAGAAGGUACAUAAUAAG | 17.7 | 17.6 | – | –
AGACGACAACAUGAGGAUCACCCAUGUUCUAGUUUAGAGUCGCAGGAUAUGACUUCGAAGCUUAGUCAGAAGGGUGAAUUCACA | – | – | 37.8 | 51
AGAGAAUACUCAGGAUAUCUGAAUAGAAAGAGAAGAGAAGGGAGACAUGAGGAUCACCCAUGUGAAGUCUUGAGACUACAUGGU | 366 | 426 | – | –
AGAGCCUCGUGAGGAUAUACAUGAGGAUCACCCAUGUAAAUGAAUGAACGGAGGAAACUCCGAAUGUAGAAGGCACGAGGCUCA | 27.9 | 166 | – | –
AGAUAUGAUGCAGGAUAUCUAUCUUGAAUGAGGAGAGAAGGGCAAACAGAGACAUAAGCCUUAUUACAUGAGGAUCACCCAUGU | 10.1 | 8.83 | – | –
AGAUAUGAUGCAGGAUAUCUAUCUUGAAUGAGGAGAGAAGGGCAAGCAGAGAGAUAAGCCUUAUUACAUGAGGAUCACCCAUGU | 10.3 | 8.56 | – | –
AGAUCACAUGAGGAUCACCCAUGUCAGGAUAUGAUACUAUGUACUUCGGUACAUAGUAUCAGAAGGGAUAUGAA | 95.2 | 193 | – | –
AGAUGACGAUGUUAUCUUCGUCGGACAUGAGGAUCACCCAUGUAGGAUAUGCUACUCAAAGAGUAGCAGAAGGACAUGUGUCUU | 37.4 | 245 | – | –
AGAUGAUGAUGUUAUCUUCGUCGGACAUGAGGAUCACCCAUGUAGGAUAUGCUACUCAAAGAGUAGCAGAAGGACAUGUAUCUU | 25.4 | 113 | – | –
AGAUGCAUGUAGAAGGGAGGAUCACCAGUGUACUCAGGAUAUACAUGUGGUGACAUGAGGAUCACCCAUGUAUGCCAGAAGUUC | – | – | 172 | 116
AGAUUCAUGGCCCGUUCGGGCCCACAUGAGGAUCACCCAUGUGAGGAUAUGAUGUACCUGAUUCAUCAGAAGGCGCAUGCGAAA | 7.32 | 20.5 | – | –
AGAUUUGUACAUGAGGAUCACCCAUGUUAAUAGGUGGUUGUCAGAAGGCAUUAAUAGAGAUUUAAUGAGGAUAUGAAUUAACAA | – | – | 903 | 593
AGCAAAUCAGGAUAUGUACUGGACGACAUGAGGAUCACCCAUGUGAUUCAGUGCGCGAGAACAGAAGGGAUUCGCU | 17.4 | 42.8 | – | –
AGCACGAAAGUGCAACGAUGUACGAGAAGGACAUGAGGAUCACCCAUGUAAGCAGUAACUGCAAUGUAGGAUAUCGUACAUCGA | 8.41 | 12 | – | –
AGCAUGCUAGGAUAUACGAAACAUUAGGGUUCGUCGUAUGAACAUGAGGAUCACCCAUGUAGAAGGAGCGUGCA | 18 | 36.2 | – | –
AGCAUGCUAGGAUAUACGAAACAUUAGGGUUCUUUGUAUGAACAUGAGGAUCACCCAUGUAGAAGGAGCGUGCA | 109 | 170 | – | –
AGCAUGUGAGGAUAUGCAGACUCCGGUAAAUCUGGAGUCCGGUAGAAGGCACAUGAGGAUCACCCAUGUGAGAU | 43.4 | 119 | – | –
AGCGGAUUGUAGAAGGGUGACAUGAGGAUCACCCAUGUUCAAAUGCGAUUUACGGUAAUUGAUCCACAGGAUAUACAGUCCGAG | – | – | 905 | 178
AGCGGCGCAGACCACCGCAAAACCAGAAGGACAUGAGGAUCACCCAUGUAACAAAACAGGGCGAUGUAGGAUAUGGCAGACCCA | 13 | 13.7 | – | –
